In the library only some 3.3% were active in any assay of this set; here they are far more common.
rCAG RNA binder: r(CAG) repeat RNA binding; 370,000 compounds, 1.3% hits; AID 651821; TO-PRO-1 dye displacement fluorescence; inhibition, % at 3 µM;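 active = inhibition above the plate cutoff, the mean of all test compounds on that plate plus 3 SD, cut at about 35% in these data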;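 note: higher means more dye released from RNA so lower well fluorescence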
SIAE primary: blocks human sialic acid acetylesterase; AID 1053197; inhibition, % at 9.66 µM; Q9HAT2; 370,000 compounds, 0.69% hits; SIAE FP-Rh probe binding, fluorescence polarization;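 active = inhibition above a cutoff: mean of compounds within the control limits plus 3 SD of those, cut at about 17% in these data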
PRMT1 FP inh: inhibitors of human PRMT1 | recombinant PRMT1, activity-based probe fluorescence polarization | Q99873 | 370,000 compounds, 1.3% hits | AID 652257 | inhibition, % at 2.79 µM;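 active = inhibition above about 21% made by adding two undisclosed values, limit read from the data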
ABHD4 inh: ABHD4 (mouse) inhibition, primary FP screen. Q8VD66. purified mABHD4, FP-Rh probe fluorescence polarization. inhibition, % at 8.92 µM. 370,000 compounds, 0.54% hits. AID 720543;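 active = inhibition exceeding the mean over every tested compound plus 3 SD, cut at about 30% in these data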
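Test system: mABHD4 protein | Buffer or medium: HEPES pH 7.0 buffer, 150 mM NaCl, 0.01% Pluronic F-127 | Probe or stimulus: FP-Rh fluorescent activity-based probe, added after compound pre-incubation | Timing: Pre-incubation 45 min, probe exposure 60 min, at 25 °C | Technique: Fluorescence polarization, excitation 525 nm, emission 598 nm, BODIPY TMR filters | Repeats: Single well per compound (singlicate)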
HTRA1 inhibitor: inhibitors of human serine peptidase HTRA1; Q92743; recombinant HTRA1, FP-rhodamine activity-based probe, fluorescence polarization; inhibition, % at 5.96 µM; 340,000 compounds, 0.5% hits; in the data active = inhibition above about 36%
Target sequence (Q92743 whole entry, looked up): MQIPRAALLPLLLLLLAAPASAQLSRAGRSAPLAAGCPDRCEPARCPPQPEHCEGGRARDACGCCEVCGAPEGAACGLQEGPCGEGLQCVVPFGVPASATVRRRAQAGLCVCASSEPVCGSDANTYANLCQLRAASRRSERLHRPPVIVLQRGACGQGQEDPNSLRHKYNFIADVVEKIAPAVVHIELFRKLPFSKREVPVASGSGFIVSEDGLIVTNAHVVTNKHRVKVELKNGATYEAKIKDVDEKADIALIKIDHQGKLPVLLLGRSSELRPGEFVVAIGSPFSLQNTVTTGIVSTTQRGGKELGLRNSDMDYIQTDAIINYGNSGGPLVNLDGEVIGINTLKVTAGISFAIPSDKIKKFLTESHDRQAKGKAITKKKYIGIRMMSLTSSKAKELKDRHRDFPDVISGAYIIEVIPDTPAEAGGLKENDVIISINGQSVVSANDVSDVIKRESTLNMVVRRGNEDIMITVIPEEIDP
SIAE inh conf: human SIAE inhibition, confirmation. shares compounds with SIAE primary. SIAE FP-Rh activity-based probe, fluorescence polarization. inhibition, % at 9.66 µM. 2,300 compounds, 13% hits. AID 1117263;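 active = mean inhibition of the replicates above the hit cutoff set in the primary screen, cut at about 17% in these data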;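 note: inhibitors lower polarization as more probe stays unbound to SIAE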
Hits are given with their value; . = inactive; / = not tested or not shown; ! = not confirmed by another sample.

SMILES	rCAG RNA binder	SIAE primary	PRMT1 FP inh	ABHD4 inh	HTRA1 inhibitor	SIAE inh conf
Cc1cc(C)c(COc2ccc(/C=N/n3c(C)n[nH]c3=S)cc2)c(C)c1	.	.	.	.	.	/
CC(=O)N1CCN(C(=O)C2CCCN(C(=O)c3ccc4c(c3)NC(=O)CS4)C2)CC1 (stereo not drawn)	.	.	.	.	/	/
COc1ccc(/C=N/n2c(-c3cc(C)[nH]n3)n[nH]c2=S)cc1	.	.	.	.	.	/
Clc1ccc(N2CCCCCC2)nn1	.	18	.	.	.	.
CCCCNC(=O)C[C@@H]1C[C@@]2(C(=O)OC)CCCCC=C2N(Cc2ccccc2)C1=O	.	22	.	.	/	.
CC1CCN(S(=O)(=O)c2ccc(F)c(C(=O)O)c2)CC1	.	24.5	.	.	.	.
C=CCOC(=O)C1=C(C)NC(SCC(=O)NC(=O)OCC)=C(C#N)C1c1cccnc1 (stereo not drawn)	.	18!	.	.	.	.
C=CCn1c(C)nnc1SCC(=O)N1c2ccccc2NC(=O)C1(C)C	.	17.9	.	.	.	.
COC(=O)[C@]12C[C@H](CC(=O)NCc3ccc(OC)c(OC)c3)C(=O)N(CCC3=CCCCC3)C1=C[C@H](COCc1ccccc1)O[C@@H]2C	.	.	.	.	/	/
COC(=O)[C@]12C[C@H](CC(=O)NCc3ccccc3)C(=O)N(Cc3ccc(Cl)cc3Cl)C1=C[C@H](COCc1ccccc1)O[C@@H]2C	.	.	.	.	/	/
Nc1ccc(-n2nc3ccccc3n2)cc1	.	.	.	.	.	/
Oc1ccc(Nc2nc(-c3cccs3)cs2)cc1	.	20	.	.	.	.
CCOc1cc(OCC)cc(C(=O)N2CCC[C@@H]2C(=O)N2CCC[C@@H]2C(=O)NCc2ccccc2Cl)c1	.	.	.	.	/	/
O=C(Nc1cccc(S(=O)(=O)Nc2ccccc2F)c1)c1ccco1	.	.	.	.	.	/
O=C(CCCCC(=O)Sc1ccccc1)Sc1ccccc1	.	18	.	.	.	.
Cc1cc([N+](=O)[O-])ccc1NC(=O)c1cc2ccccc2o1	.	.	.	.	.	/
Cn1c2ccccc2c2cc(/C=N/NC(=O)c3ccc(N)cc3)ccc21	.	24	.	.	.	.
COc1cc(/C=N/NC(=O)c2ccc(CSc3nc4ccccc4[nH]3)cc2)ccc1O	.	19	.	.	/	.
CCn1cc(/C=N\NC(=O)c2ccc3c(c2)c(C)c(C)n3Cc2ccccc2)c(C)n1	.	.	.	.	.	/
O=C(O)CCCCCCNC(=O)c1cncc(O)c1	.	23.1	.	.	.	.
CN(C)c1ccc(C2NC(=O)c3ccccc3N2)cc1 (stereo not drawn)	.	.	.	.	.	/
CCN1CCN(Cc2nc3ccc([N+](=O)[O-])cc3c(=O)n2-c2ccc(OC)cc2OC)CC1	.	19	.	.	.	.
C[C@H]1C(c2ccccc2F)O[C@]2(C[C@H](O)c3c(ccc4ccccc34)O2)C[C@@H]1O (stereo partly drawn)	.	.	.	.	/	/
CC(C)CNc1ccc2c(c1)OC[C@@H](CC(C)C)NS2(=O)=O	.	.	.	.	/	/
O=C1CCCCCCC(=O)[C@H](O)C[C@H](c2ccccc2)O1	.	.	.	.	/	/
SMILES	rCAG RNA binder	SIAE primary	PRMT1 FP inh	ABHD4 inh	HTRA1 inhibitor	SIAE inh conf
COC(=O)c1ccccc1N(C)S(=O)(=O)c1cc2c3c(c1)CCC(=O)N3CCC2	.	32	.	.	.	.
Nc1nc2c(ncn2[C@@H]2O[C@H](C(=O)N[C@H](Cc3ccccc3)C(=O)NC3CCCCC3)[C@@H](O)[C@H]2O)c(=O)[nH]1	.	32	.	.	/	35
Cc1cc(NC(=O)c2sc3ccccc3c2O)no1	.	.	.	.	.	/
COC(=O)c1cc(S(=O)(=O)NCC2CCN(C(=O)C(=O)c3cc4ccccc4o3)CC2)cs1	.	.	.	.	/	/
O=C(N/N=C/c1c(O)ccc2ccccc12)Nc1ccccc1	.	52	.	.	/	49
COc1ccc(-n2c(Cc3cccn3C)nnc2SCC(=O)N2CCCC2)cc1	.	18	.	.	.	.
O=C(CCc1ccccc1)N[C@H]1[C@H](OCc2ccccc2)CCC[C@@]12C(=O)N(Cc1ccccc1)c1ccccc12	.	.	.	.	/	/
